In test [1] the target is SUMO-activating enzyme (Homo sapiens) (UniProt Q9UBE0+Q9UBT2). The test is described as follows: Inhibition of human recombinant SAE1/2 assessed as inhibition of SUMO1-UbcH9 complex formation at 0.001 to 10 uM after 1.5 hrs by Western blot analysis. The format is protein-complex assay. The method, boiled down:
(§1)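 Cell-free gel assay. Purified human recombinant E1 incubated with its matching Ub/Ubl and E2 in 50 mM HEPES pH 7.4, 5 mM MgCl2, 1–20 μM ATP. Inhibitor at 0, 0.001, 0.01, 0.1, 1 or 10 μM, 1.5 h at room temperature. Products resolved by SDS-PAGE, immunoblotted and detected by ECL; densitometry used for semiquantitation.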

Test [2] concerns the target Epidermal growth factor receptor (Homo sapiens) (UniProt P00533). The test is described as follows: Inhibition of EGFR assessed as remaining activity at 0.1 uM by radiolabeled kinase assay relative to control.
The species entered for test [3] is Homo sapiens. The test is described as follows: Inhibition of human recombinant NAE assessed as inhibition of NEDD8-UbcH12 complex formation at 0.001 to 10 uM after 1.5 hrs by Western blot analysis. In outline:
as §1
(In western blotting, separated proteins are transferred to a membrane and probed.)

For test [4], the target named is Insulin-like growth factor 1 receptor (Homo sapiens) (UniProt P08069). In words: Inhibition of IGF1R assessed as remaining activity at 0.1 uM by radiolabeled kinase assay relative to control.
Sequence of Insulin-like growth factor 1 receptor (Homo sapiens) (P08069 31-736 limits assumed): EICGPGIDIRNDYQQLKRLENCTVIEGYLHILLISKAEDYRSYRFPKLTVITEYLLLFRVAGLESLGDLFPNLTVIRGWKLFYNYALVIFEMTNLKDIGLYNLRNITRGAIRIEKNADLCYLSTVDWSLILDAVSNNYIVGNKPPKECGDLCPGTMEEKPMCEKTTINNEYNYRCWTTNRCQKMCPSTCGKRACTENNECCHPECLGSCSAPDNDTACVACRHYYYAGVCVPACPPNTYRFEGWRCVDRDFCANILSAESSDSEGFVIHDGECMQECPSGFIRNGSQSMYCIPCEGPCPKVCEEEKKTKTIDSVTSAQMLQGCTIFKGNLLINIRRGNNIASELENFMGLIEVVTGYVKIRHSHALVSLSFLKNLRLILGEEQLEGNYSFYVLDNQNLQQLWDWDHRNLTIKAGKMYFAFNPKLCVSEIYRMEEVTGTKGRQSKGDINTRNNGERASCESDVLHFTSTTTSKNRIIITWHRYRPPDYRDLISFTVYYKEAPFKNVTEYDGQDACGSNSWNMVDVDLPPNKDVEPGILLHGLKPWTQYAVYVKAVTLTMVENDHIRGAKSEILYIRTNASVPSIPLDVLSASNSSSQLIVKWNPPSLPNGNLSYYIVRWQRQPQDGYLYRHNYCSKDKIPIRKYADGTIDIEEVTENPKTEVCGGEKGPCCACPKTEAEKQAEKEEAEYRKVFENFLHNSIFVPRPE
Sequence of Insulin-like growth factor 1 receptor (Homo sapiens) (P08069 741-1367 limits assumed): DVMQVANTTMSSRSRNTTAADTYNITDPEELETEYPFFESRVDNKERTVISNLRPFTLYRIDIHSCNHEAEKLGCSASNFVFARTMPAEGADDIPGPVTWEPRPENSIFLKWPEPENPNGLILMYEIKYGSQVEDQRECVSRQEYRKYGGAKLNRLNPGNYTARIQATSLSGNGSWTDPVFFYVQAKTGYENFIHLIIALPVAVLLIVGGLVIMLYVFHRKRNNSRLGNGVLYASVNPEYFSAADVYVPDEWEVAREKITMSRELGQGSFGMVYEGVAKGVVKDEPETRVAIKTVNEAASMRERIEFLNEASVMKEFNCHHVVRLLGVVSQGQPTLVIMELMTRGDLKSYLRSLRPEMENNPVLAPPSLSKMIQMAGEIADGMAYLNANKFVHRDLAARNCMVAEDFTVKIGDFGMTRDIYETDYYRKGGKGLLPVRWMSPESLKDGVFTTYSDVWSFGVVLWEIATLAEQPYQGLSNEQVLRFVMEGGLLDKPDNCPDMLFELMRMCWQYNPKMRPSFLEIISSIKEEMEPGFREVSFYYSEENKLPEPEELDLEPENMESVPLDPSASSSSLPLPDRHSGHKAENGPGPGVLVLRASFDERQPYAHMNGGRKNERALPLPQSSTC
Test [5] addresses Tyrosine-protein kinase ABL1 (Homo sapiens) (UniProt P00519). In words: Inhibition of ABL assessed as remaining activity at 0.1 uM by radiolabeled kinase assay relative to control.
The target in test [6] is T1, Tyrosine-protein kinase JAK3 (Homo sapiens) (UniProt P52333).
T1 sequence (whole entry): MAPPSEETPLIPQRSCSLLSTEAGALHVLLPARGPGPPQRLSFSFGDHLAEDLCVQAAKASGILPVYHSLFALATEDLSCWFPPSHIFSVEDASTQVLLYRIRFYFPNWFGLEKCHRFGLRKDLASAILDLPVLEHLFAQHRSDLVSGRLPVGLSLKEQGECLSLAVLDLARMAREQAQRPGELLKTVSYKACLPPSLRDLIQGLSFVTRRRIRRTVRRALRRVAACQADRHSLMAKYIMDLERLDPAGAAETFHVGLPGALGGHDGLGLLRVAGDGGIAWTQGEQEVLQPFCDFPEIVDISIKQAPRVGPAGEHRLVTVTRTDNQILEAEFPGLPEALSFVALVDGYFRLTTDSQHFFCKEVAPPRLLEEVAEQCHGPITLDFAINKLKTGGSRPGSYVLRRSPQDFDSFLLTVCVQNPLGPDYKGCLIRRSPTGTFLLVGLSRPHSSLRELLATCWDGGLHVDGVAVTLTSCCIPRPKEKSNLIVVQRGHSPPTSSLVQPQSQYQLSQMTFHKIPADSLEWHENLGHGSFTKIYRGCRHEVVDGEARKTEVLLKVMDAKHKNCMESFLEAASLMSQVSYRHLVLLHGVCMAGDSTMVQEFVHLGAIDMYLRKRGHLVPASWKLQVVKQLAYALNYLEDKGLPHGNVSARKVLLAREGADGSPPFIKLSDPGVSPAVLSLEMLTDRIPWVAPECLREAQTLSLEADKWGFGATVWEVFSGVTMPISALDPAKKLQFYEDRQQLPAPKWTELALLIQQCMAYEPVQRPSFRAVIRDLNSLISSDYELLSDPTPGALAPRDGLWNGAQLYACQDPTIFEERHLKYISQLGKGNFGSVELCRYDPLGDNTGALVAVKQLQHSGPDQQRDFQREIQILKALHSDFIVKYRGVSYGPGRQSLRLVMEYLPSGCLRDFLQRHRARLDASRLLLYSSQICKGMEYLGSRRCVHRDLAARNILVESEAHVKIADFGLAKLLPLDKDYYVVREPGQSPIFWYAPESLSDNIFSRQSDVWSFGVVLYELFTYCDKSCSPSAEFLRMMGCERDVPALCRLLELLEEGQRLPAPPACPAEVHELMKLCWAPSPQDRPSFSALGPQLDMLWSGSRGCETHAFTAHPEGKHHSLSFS
The test is described as follows: Inhibition of JAK3 assessed as remaining activity at 0.1 uM by radiolabeled kinase assay relative to control.

Test [7] addresses High affinity nerve growth factor receptor (Homo sapiens) (UniProt P04629). In words: Inhibition of TRKA assessed as remaining activity at 0.1 uM by radiolabeled kinase assay relative to control.
Test [8] can be described thus: Inhibition of human recombinant NAE assessed as inhibition of NEDD8-UbcH12 complex formation after 1.5 hrs by Western blot analysis. In outline: as §1
Test [9] concerns the target Tyrosine-protein kinase JAK1 (Homo sapiens) (UniProt P23458). The test is described as follows: Inhibition of JAK1 assessed as remaining activity at 0.1 uM by radiolabeled kinase assay relative to control.

Active and inactive are the calls of the source. The calls are words filed in the database; no cut-off is given here.

Sequence of Tyrosine-protein kinase ABL1 (Homo sapiens) (P00519 whole entry): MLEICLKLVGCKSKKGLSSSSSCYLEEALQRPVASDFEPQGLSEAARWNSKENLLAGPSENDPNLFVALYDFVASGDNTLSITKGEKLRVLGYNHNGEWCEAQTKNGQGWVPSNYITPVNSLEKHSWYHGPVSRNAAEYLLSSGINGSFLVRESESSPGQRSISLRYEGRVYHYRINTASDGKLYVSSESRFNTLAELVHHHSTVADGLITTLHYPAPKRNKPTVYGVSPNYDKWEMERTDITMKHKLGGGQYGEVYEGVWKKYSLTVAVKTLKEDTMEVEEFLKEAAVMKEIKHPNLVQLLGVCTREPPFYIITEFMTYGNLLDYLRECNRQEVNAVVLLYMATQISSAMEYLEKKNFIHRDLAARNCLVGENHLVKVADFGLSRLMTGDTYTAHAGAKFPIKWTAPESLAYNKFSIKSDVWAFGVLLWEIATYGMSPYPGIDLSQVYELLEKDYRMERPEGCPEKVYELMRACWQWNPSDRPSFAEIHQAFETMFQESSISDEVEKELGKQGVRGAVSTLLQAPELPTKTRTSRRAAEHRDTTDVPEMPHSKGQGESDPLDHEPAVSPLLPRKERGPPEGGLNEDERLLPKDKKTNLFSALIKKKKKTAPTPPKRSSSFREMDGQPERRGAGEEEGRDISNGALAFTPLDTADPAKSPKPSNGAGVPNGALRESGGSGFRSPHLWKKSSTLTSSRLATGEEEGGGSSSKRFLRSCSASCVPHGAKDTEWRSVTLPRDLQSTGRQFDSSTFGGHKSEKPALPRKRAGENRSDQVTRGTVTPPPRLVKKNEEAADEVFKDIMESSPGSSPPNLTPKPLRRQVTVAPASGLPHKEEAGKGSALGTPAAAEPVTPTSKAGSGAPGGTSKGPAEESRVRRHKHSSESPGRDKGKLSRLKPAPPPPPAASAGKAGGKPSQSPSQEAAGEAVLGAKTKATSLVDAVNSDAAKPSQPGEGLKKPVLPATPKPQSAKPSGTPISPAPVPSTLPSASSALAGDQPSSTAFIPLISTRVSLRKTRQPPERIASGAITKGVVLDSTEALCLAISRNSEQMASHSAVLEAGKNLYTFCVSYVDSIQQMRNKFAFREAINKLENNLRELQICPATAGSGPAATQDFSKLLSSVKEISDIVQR
Sequence of Tyrosine-protein kinase JAK1 (Homo sapiens) (P23458 whole entry): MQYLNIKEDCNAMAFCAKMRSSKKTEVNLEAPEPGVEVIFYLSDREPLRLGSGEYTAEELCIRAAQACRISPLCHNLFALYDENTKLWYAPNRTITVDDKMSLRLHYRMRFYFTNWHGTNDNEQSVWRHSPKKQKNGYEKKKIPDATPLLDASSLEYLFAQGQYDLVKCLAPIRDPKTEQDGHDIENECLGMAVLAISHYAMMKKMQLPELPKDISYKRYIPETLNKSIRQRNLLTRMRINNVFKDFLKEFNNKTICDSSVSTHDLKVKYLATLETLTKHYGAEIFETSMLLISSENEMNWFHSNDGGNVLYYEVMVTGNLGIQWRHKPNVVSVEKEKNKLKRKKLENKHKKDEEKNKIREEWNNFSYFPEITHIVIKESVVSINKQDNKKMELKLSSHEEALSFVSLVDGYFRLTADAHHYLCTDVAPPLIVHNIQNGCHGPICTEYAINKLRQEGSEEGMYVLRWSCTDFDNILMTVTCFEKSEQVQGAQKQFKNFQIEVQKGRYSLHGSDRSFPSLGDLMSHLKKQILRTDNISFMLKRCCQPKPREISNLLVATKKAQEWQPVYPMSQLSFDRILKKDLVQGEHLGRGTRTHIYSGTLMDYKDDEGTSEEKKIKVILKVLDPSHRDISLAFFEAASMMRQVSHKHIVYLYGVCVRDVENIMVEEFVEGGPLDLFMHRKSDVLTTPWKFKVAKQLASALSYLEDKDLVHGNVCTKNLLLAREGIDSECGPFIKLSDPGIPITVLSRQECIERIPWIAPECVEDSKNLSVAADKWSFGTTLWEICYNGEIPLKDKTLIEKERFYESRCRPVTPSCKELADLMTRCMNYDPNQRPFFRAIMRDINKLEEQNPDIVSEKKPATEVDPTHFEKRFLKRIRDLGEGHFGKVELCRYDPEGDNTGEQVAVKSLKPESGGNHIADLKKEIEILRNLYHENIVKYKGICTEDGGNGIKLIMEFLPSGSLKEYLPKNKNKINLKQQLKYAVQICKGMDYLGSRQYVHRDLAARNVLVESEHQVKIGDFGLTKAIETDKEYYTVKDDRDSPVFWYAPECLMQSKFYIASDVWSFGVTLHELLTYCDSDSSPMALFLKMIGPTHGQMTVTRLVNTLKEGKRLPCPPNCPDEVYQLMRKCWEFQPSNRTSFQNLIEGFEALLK
Sequence of High affinity nerve growth factor receptor (Homo sapiens) (P04629 33-796 limits assumed): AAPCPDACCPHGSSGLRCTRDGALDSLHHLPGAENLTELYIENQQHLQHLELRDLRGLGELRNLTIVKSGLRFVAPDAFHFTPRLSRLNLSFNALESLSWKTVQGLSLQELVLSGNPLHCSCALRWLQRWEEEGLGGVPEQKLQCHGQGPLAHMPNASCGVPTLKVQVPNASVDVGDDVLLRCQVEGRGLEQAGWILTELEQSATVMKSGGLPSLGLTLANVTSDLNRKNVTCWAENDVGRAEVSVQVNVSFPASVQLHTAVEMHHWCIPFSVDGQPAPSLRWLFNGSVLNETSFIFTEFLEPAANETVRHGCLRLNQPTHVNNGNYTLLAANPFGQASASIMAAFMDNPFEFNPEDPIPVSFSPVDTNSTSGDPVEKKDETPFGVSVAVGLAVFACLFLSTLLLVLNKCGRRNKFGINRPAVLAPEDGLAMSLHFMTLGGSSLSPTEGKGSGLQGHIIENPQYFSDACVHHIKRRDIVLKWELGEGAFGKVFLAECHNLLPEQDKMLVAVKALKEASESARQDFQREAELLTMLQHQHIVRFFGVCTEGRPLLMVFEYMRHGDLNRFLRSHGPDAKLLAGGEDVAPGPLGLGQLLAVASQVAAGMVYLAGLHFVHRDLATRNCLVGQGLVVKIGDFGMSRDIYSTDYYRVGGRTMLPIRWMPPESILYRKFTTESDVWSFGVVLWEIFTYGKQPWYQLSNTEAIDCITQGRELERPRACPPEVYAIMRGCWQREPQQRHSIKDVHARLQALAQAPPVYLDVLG

In general, IC50 refers to the concentration needed to halve the response being measured. As for `CCCCCCNc1ncnc2c1ncn2[C@@H]1O[C@H](COS(N)(=O)=O)[C@@H](O)[C@H]1O`, the inhibition entry in test [1] and in [3] was “Active” in each case. For the same compound, the Activity in test [2] is 98.9%; in test [4], 100%; in test [5], 102%; in [6] it was 94%; in test [7], 109%; in test [9], 99.3%. Further, in test [8], the IC50 was < 10 nM.

Values taken from ChEMBL document CHEMBL2016531, “Identification of NAE Inhibitors Exhibiting Potent Activity in Leukemia Cells: Exploring the Structural Determinants of NAE Specificity” (ACS Med Chem Lett, 2011).
